Yeast fitness data for 167 variants are collected here from the RNAGym collection of RNA variant scans (doi:10.1126/science.aae0568).

B1: tRNA (parent)
chain: GUUCCGUUGGCGUAAUGGUAACGCGUCUCCCUCCUAAGGAGAAGACUGCGGGUUCGAGUCCCGUACGGAACG

Variants at the floor of the assay were thinned out.

The variants in this data set derive from B1. Kind of data set: yeast fitness relative to wild type (ratio to wild type); higher = fitter; tRNA-Arg(CCU), competitive growth, 37 C, YPD. The method, boiled down:
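Amplicons of the tRNA-Arg(CCU) gene were sequenced, 100-nucleotide paired-end, from the start population and from each end population of a pooled yeast competition. The competition, in six parallel replicates, lasted 24 hours in YPD at 37°C. Fitness relative to wild type was calculated from changes in genotype frequencies. Genotypes had to have ≥ 100 starting reads, and estimates < 0.5 were set to 0.5.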
With C27U C31A G63A, the yeast fitness was at most 0.5.

Take A42G G44C A65C: the yeast fitness is 0.563.

With G9A U28C C49A, the yeast fitness is at most 0.5.

In the case of C34A G51A C61G A69U, the yeast fitness was determined as 0.606.

Consider A21C A36U C55U, for which the yeast fitness stood at 0.626.

Regarding U2A G18A C24A U28A U32C C60A, the yeast fitness was at most 0.5.

Regarding A36U G50C, the yeast fitness was determined as 0.587.

C4G C62A: the yeast fitness came out at 0.67.

With G56A G67A, the yeast fitness came to 0.901.

On to G12A C30U U54C, for which the yeast fitness was at most 0.5.

With C5A A20U A36G, the yeast fitness was at most 0.5.

In the case of A15U C31A C49G, the yeast fitness stood at 0.576.

Take G9C C49G: the yeast fitness is 0.63.

Turning to A36G A45G A65U G67U, the yeast fitness was at most 0.5.

In the case of U19C U53A, the yeast fitness was 0.689.

For U54G C61A, the yeast fitness was at most 0.5.

Consider G10C C34A, for which the yeast fitness stood at 0.504.

Regarding A20G A70U, the yeast fitness stood at 1.06.

Consider U2A C5G C31U C66U, for which the yeast fitness is at most 0.5.

As for U8A G18C G25C C60U C61A, the yeast fitness is at most 0.5.

Consider C4A G17A C27U C33U, for which the yeast fitness is at most 0.5.

Take A14G A21G C22U: the yeast fitness stood at 0.555.

Take A40C C46A: the yeast fitness stood at 0.994.

Regarding G12A C31U C55G G67C, the yeast fitness is at most 0.5.

Regarding A20U G48A C61A A65C, the yeast fitness is at most 0.5.

Regarding A20C C30A C33U C34U C49A, the yeast fitness is 0.733.

As for A21C C27U C61U G68A, the yeast fitness is at most 0.5.

On to U2G C34G A43C, for which the yeast fitness came out at 0.552.

Turning to C5U G51C A57C, the yeast fitness is at most 0.5.

On to U2C C5U C27G U28A A43U, for which the yeast fitness was at most 0.5.

C5G C24G C30G C31U U35A A36U G44A C61U: the yeast fitness is 0.67.

In the case of U3C A15U C34U A43G, the yeast fitness is 0.545.

Take C4U G48C: the yeast fitness amounted to 0.951.

In the case of C30U C62U, the yeast fitness was 0.868.

In the case of U16A U28C C33G A36U, the yeast fitness was at most 0.5.

In the case of G9A C34U A36G C49G C62A A65C, the yeast fitness was at most 0.5.

Take C11G U16G C55A: the yeast fitness was at most 0.5.

As to A14U G23A A40U G48C C55U C61G, the yeast fitness is at most 0.5.

As to C29G A43C, the yeast fitness was 0.661.

For the variant U16C U28G C30G A40C A42U, the yeast fitness was at most 0.5.

Turning to U3A U8C C30G C33U, the yeast fitness is at most 0.5.

Turning to C4U C30U G48C G68C, the yeast fitness was at most 0.5.

With G10A A21G C29A U53C C61G G67A A69C, the yeast fitness was at most 0.5.

On to C22G G50U, for which the yeast fitness was 0.873.

In the case of U32A C61G, the yeast fitness worked out at 0.526.

Turning to A36G A42U U53C, the yeast fitness was at most 0.5.

On to C5U U19C C34U A70C, for which the yeast fitness was at most 0.5.

Turning to A15C U32C C62U, the yeast fitness is 0.54.

With C22U C31U, the yeast fitness came out at 0.94.

Regarding C22U A43G A45C C46G G63A, the yeast fitness is 0.635.

With C11U G25C C55U, the yeast fitness is at most 0.5.

G18A C34U A43C C46G: the yeast fitness was at most 0.5.

With C29U C31U U54G, the yeast fitness is 0.522.

As for C5A A21C C27A, the yeast fitness is 0.568.

With G39U C49A G58C, the yeast fitness came to 0.646.

In the case of U8C G50A A65C, the yeast fitness was 0.603.

As to C4A A43U C60A, the yeast fitness was at most 0.5.

As to U47A G68U, the yeast fitness worked out at 0.775.

As to C46U G50A, the yeast fitness stood at 0.965.

Take A43U C60A: the yeast fitness was determined as 0.59.

Take C4U A14G A15C G63C: the yeast fitness was at most 0.5.

G12A C24G: the yeast fitness was determined as 0.758.

U2C C31G: the yeast fitness amounted to 1.04.

Turning to A14U U26C A42U, the yeast fitness came out at 0.676.

In the case of A42U U47C, the yeast fitness came to 0.939.

For the variant U3A A45G G67C, the yeast fitness turned out to be 0.628.

With U32C G51C C61U, the yeast fitness is at most 0.5.

Regarding U7A G12C C27G C31A C46A G56C, the yeast fitness stood at 0.587.

As to A36G G39A, the yeast fitness worked out at 0.954.

With U8G G12A A21C U26C C60U, the yeast fitness is at most 0.5.

With C31G G67U A69C, the yeast fitness worked out at 0.526.

With A20C C30U C31U A45C A57U C66G, the yeast fitness was at most 0.5.

Take C5U U13G C55U G67C: the yeast fitness was at most 0.5.

Consider U2C U8G U32G U35A C55U G58A, for which the yeast fitness was at most 0.5.

For the variant C5U U13C C30U A40G C55A G63C A65C, the yeast fitness is at most 0.5.

As for G12A A20U C49U U53G A65G, the yeast fitness was at most 0.5.

For the variant C4U G10A C22U, the yeast fitness was at most 0.5.

With C22G C62A, the yeast fitness turned out to be 0.787.

Consider C5G A20U A70C, for which the yeast fitness was 0.68.

For C24G A42U C49U G67C, the yeast fitness was at most 0.5.

G9A A20G U64C: the yeast fitness is 0.674.

For the variant A14G A21C C30G C55G G67U, the yeast fitness stood at 0.534.

As to U19C A57G G58C, the yeast fitness is 0.609.

With G23C C24A A57G G68A, the yeast fitness was at most 0.5.

As to A15C G50C U64C, the yeast fitness was found to be 0.545.

Take C24U C31A C55G A57U: the yeast fitness was 0.532.

On to U7G C11G C34U G41A C61A A65C, for which the yeast fitness was at most 0.5.

As to G6C U8A C22U C61G, the yeast fitness worked out at 0.501.

Regarding C5U G17C G18C C60G C61G, the yeast fitness was at most 0.5.

For the variant C30U C46U, the yeast fitness was found to be 0.966.

As to C46G C61U, the yeast fitness stood at 1.05.

As to C22G A42C A65U G67A, the yeast fitness is at most 0.5.

As to C31G C49U, the yeast fitness was 0.92.

With G6A A37U C62G, the yeast fitness is at most 0.5.

Turning to C31G A36C A42G G52A, the yeast fitness was at most 0.5.

In the case of U8A G18C A36U C66U, the yeast fitness stood at 0.505.

As for C22G C30U C49G, the yeast fitness is at most 0.5.

As to U13C C31A, the yeast fitness was found to be 0.901.

As to C22G C29A A42C, the yeast fitness was 0.542.

C27G A37G G39A C61G: the yeast fitness stood at 0.821.

With U13A C30U U47A U59A C60U C62G, the yeast fitness was at most 0.5.

Take C4G G9C C22A A69U: the yeast fitness was 0.525.

In the case of C29A A42G A70U, the yeast fitness amounted to 0.582.

For U3C C31G U32C G38C C46G G48C G68C, the yeast fitness was at most 0.5.

Take A40G A43G C62G: the yeast fitness was at most 0.5.

Turning to C11U A36U G48C U54C, the yeast fitness was at most 0.5.

With C22G C55G, the yeast fitness is 0.585.

As for A40G G50A U54A, the yeast fitness was 0.552.

Take U8A C11A C66U: the yeast fitness is 0.585.

For U2C U3C C34U G68C, the yeast fitness was at most 0.5.

As for G17A U32A A43G G67C, the yeast fitness was at most 0.5.

For the variant A15G A57U, the yeast fitness amounted to 0.636.

With C31U A36G, the yeast fitness came out at 0.857.

As for C31A A45C C62U G63A U64A, the yeast fitness was determined as 0.521.

For the variant A20G C66G, the yeast fitness worked out at 0.809.

C24A U64A: the yeast fitness is 0.622.

For C4A C24A G67A, the yeast fitness is at most 0.5.

For A36U G67A, the yeast fitness came to 0.63.

C11U G23C G58A: the yeast fitness was determined as 0.669.

C5U U13A A57U: the yeast fitness came out at 0.573.

As to G12C C24U C30U C60A, the yeast fitness was at most 0.5.

As for A14U C60U C62U A70G, the yeast fitness is at most 0.5.

With U3G C4A G9A U64A, the yeast fitness was at most 0.5.

With G12A U47C A57C, the yeast fitness came to 0.579.

As for U8A A15U A20U G25C C29A A40C G50A, the yeast fitness is at most 0.5.

Take G9A A21U A36G A40C U47C: the yeast fitness is at most 0.5.

For the variant G12A A15U A21C C49U, the yeast fitness was at most 0.5.

As for C22G C31U C46U A69U, the yeast fitness is 0.526.

Turning to G10A A14G C33U, the yeast fitness is at most 0.5.

For U2C G23C, the yeast fitness was 0.651.

Take U13C A15C C46G: the yeast fitness was at most 0.5.

For the variant G39C A57C A70U, the yeast fitness is at most 0.5.

Turning to A20U A45C G51U A65G, the yeast fitness is at most 0.5.

Turning to C31G A37G C62U G63C, the yeast fitness is 0.54.

Take C22G G52A C55U: the yeast fitness is at most 0.5.

On to C4U U8A U32G U35A G68U, for which the yeast fitness was at most 0.5.

Turning to U16C G23C C29G A43U G50A A65C, the yeast fitness was at most 0.5.

For G6A C11A U54G, the yeast fitness was 0.563.

For the variant U28C C30U C49U, the yeast fitness was at most 0.5.

Regarding C30A G50C A69U, the yeast fitness was at most 0.5.

For the variant C5G C31U C60U A69G, the yeast fitness was at most 0.5.

Take C5U A20G C46G C49G: the yeast fitness was at most 0.5.

Take G10C C33G A36C: the yeast fitness is at most 0.5.

For A37C G56A, the yeast fitness was 0.829.

Turning to G52C G67C, the yeast fitness was 0.555.

C31A A40C C46U C55U G63A: the yeast fitness is at most 0.5.

On to C22A U47C C61G, for which the yeast fitness was at most 0.5.

As to A36G G39A U47A G68C, the yeast fitness is at most 0.5.

Take C31A C33U G41C G67C: the yeast fitness was at most 0.5.

For the variant G12A G18C U19C C29U, the yeast fitness is at most 0.5.

G12A U32C U35A G58A G68A: the yeast fitness was at most 0.5.

As to C11U C61U A70G, the yeast fitness came to 0.77.

As for C5G C24G C61A C62A G68C, the yeast fitness amounted to 0.69.

On to U32G A45G, for which the yeast fitness amounted to 0.673.

As to C5U A69U, the yeast fitness stood at 0.972.

With G10A A57C C66G, the yeast fitness is at most 0.5.

Turning to A57U C60G G68C, the yeast fitness came to 0.532.

Take C4U G18C A45U G52A A65U: the yeast fitness is at most 0.5.

As for U2G C55U C61G A65G G68A, the yeast fitness is at most 0.5.

With C4G U8A G18C U32A U47C, the yeast fitness was found to be 0.574.

Regarding G39C G67C, the yeast fitness amounted to 0.742.

Regarding C4U C30U C31G C62U, the yeast fitness is 0.766.

As to G12A C62A, the yeast fitness is 0.823.

Take C11G A15C C34U U47C G48A C55U: the yeast fitness is at most 0.5.

Turning to G12A A14C, the yeast fitness worked out at 0.796.

Regarding C5G G18C C31A, the yeast fitness was at most 0.5.

With U7C C29G G39A, the yeast fitness is at most 0.5.
